# This is a sample that favours compounds with a hit; in the whole collection about 2.9% have one here.
# TRPC4 act: opens the mouse TRPC4 cation channel. Q9QUQ5. AID 2237. B-score at 10 µM. 310,000 tested, 0.49% active. HEK293 TRPC4beta/mu-opioid, Fluo4 calcium fluorescence; hits give high values;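 active = B-score above 5 SD of library B-scores, and initial fluorescence ratio not above library mean plus 5 SD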;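 note: positive B-score marks a calcium rise read as TRPC4 activation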
#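 Test system: HEK293 cells stably co-expressing mouse TRPC4beta and mu-opioid receptor | Schedule: Fluo4 dye loading 45 min at room temperature, 110 s recording | Measured by: Kinetic Fluo4 calcium fluorescence, 5 s baseline at 1 Hz | Evaluation: B score of integrated ratio | Controls: Buffer (low) and maximal DAMGO (high)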
# TRPC6 activator: activates the mouse TRPC6 cation channel | HEK293-TRPC6 membrane potential dye fluorescence; hits give high values | B-score at 10 µM | 310,000 tested, 0.13% active;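 active = B-score of the integrated fluorescence ratio above library mean plus 3 SD, and starting fluorescence ratio within library mean plus 5 SD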;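 note: higher score means more depolarization so channel activation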
# TRPC4 inh: inhibitors of mouse TRPC4 channel; Q9QUQ5; HEK293 TRPC4beta/mu-opioid, DAMGO-evoked Fluo4 calcium flux; hits give low values; B-score at 10 µM; 300,000 tested, 0.39% active; AID 2247;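 active = B-score over 3 SD under the library average, no early fluorescence shift, positive overall ratio signal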
#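 Signal: kinetic Fluo4 fluorescence imaging of calcium influx. Material: stable TRPC4beta/mu-opioid receptor HEK293 cells. Probe or stimulus: DAMGO in two steps, submaximal then maximal.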
# TRPC6 inhibitor: inhibitors of mouse TRPC6 channel; HEK293-TRPC6, membrane potential dye, ACh-evoked depolarization; hits give low values; Q61143; B-score at 10 µM; AID 2553; 310,000 tested, 1.1% active;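 active = B-score under library mean minus 3 SD, initial fluorescence not abnormally high, positive integrated signal ratio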;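 note: B-score derived from integrated fluorescence ratio over the kinetic read; more negative B-score means stronger inhibition of depolarization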
# TRPC4 potent: allosterically enhances the mouse TRPC4 cation channel; Q9QUQ5; HEK293 TRPC4beta/mu-opioid, DAMGO EC20, Fluo-4 Ca2+ flux; hits give high values; B-score at 10 µM; 310,000 tested, 0.42% active; AID 2227;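 active = B-score of calcium response area above 5 SD of library B-scores, with initial fluorescence ratio within 5 SD of library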
# Kir21 inh: blocks the mouse Kir2.1 inward-rectifier potassium channel. B-score at 10 µM. HEK293-Kir2.1, FluxOR thallium flux fluorescence; hits give low values. 310,000 tested, 0.85% active. P35561;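 active = fluorescence ratio B-score at or below minus 3 SD of library scores, with starting-brightness B-score within 2 SD, cut at about -4.2 in these data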;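 note: channel flux triggered by added potassium and thallium sulfate stimulus; B-score of peak minus minimum fluorescence over baseline after thallium stimulus; more negative B-score means stronger Kir2.1 block with less thallium influx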
# Target sequence (P35561 whole entry, looked up): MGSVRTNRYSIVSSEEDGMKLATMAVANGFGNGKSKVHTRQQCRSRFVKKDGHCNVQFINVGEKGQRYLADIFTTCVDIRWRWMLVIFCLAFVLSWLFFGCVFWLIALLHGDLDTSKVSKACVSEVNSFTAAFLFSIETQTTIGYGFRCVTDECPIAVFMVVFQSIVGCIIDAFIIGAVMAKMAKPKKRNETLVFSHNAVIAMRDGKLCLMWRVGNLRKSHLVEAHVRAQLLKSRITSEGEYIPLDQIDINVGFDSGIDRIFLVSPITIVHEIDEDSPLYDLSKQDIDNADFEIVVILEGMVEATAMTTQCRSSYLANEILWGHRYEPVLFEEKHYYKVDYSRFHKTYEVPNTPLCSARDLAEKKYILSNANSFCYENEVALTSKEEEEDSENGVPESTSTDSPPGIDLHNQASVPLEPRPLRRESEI
# Numbers stand for hits; 0 = inactive.
SMILES,TRPC4 act,TRPC6 activator,TRPC4 inh,TRPC6 inhibitor,TRPC4 potent,Kir21 inh
CNC(=S)N/N=C/c1cn(Cc2ccc(F)cc2)c2ccccc12,0,0,0,0,11,0
Cc1cc(C)c2oc(-c3cccc(N)c3)nc2c1,0,0,0,0,0,0
Cc1cccc(Cn2c(=O)c3c(nc4n3CCCN4Cc3ccccc3)n(C)c2=O)c1,0,0,0,0,20,0
COc1ccc(Cl)cc1-c1nc(-c2ccc(Br)o2)no1,0,0,0,0,0,0
Cc1oc(-c2ccc(Cl)cc2)nc1CS(=O)CC(=O)NCCN1CCCCCC1 (configuration not stated),0,0,0,0,0,0
Cc1ccsc1/C=N/Nc1ncc(Cl)cc1Cl,0,0,0,0,10,0
O=C(Nc1ccc(Nc2ccccc2)cc1)c1ccc(Br)o1,0,0,0,0,13,0
C/C=C/c1ccc(OCC(O)CN2CCCCC2CC)c(OC)c1 (configuration not stated),0,0,0,0,0,0
COc1ccc(-c2cn(-c3ccc(OC)cc3)c3[n+]2-c2ccccc2CC3)cc1,0,0,0,0,0,0
Cn1c(N2CCC(C(N)=O)CC2)nc2c1c(=O)n(Cc1ccc(Br)cc1)c(=O)n2C,0,0,0,0,15,0
CCn1c2ccccc2c2nnc(SCC(=O)N(C)C3CCS(=O)(=O)C3)nc21 (configuration not stated),0,0,0,0,0,0
O=C(N/N=C/c1ccc[nH]1)c1cccc([N+](=O)[O-])c1,0,0,0,0,0,0
CC(=O)N(CCC(c1ccccc1)c1ccco1)Cc1cccs1 (configuration not stated),0,0,0,0,0,-8.8
Cc1cc(-c2nnc(SCC(=O)Nc3ccccc3C(F)(F)F)o2)c(C)n1-c1ccccc1,0,0,0,0,0,0
Cc1ccc(CNC(=O)CCS(=O)(=O)c2ccc3c(c2)NC(=O)CS3)cc1,0,0,0,0,0,0
CCOc1cc(/C=C2\COc3ccccc3C2=O)cc(Br)c1OCC(=O)N(C)C,0,0,0,0,0,-4.98
O=C(O)c1ccc(N/N=C/c2cn(Cc3ccccc3F)c3ccccc23)cc1,0,0,0,0,0,0
COc1ccccc1C(=O)N1CCCC1(C#N)c1ccccc1 (configuration not stated),0,0,0,0,0,0
CN(C)CCCNc1ncnc2oc(-c3ccccc3)c(-c3ccccc3)c12,0,0,0,0,0,-4.6
COc1ccccc1N1CCN(CCN(C(=O)C2CCCCC2)c2ccccn2)CC1,0,0,0,0,0,0
COc1cc2c(cc1NC(=O)COCC(=O)O)oc1ccccc12,0,0,0,0,0,0
COc1cccc(CN(C)CC(=O)Nc2sc3c(c2C#N)CCC3)c1OC,0,0,0,0,0,0
CCNC(=S)N(Cc1cc2cc(C)ccc2[nH]c1=O)C1CCCC1,0,0,0,0,12,0
CC(C)Nc1nc(-c2cccnc2)nc(-c2ccc(Cl)cc2)c1C#N,0,0,0,0,0,0
CC(OC(=O)c1ccc2ncsc2c1)C(=O)N1CCCC1 (configuration not stated),0,0,0,0,0,0
SMILES,TRPC4 act,TRPC6 activator,TRPC4 inh,TRPC6 inhibitor,TRPC4 potent,Kir21 inh
O=C(NNC(=S)NC(=O)c1ccco1)c1ccc(F)cc1,67,0,0,0,0,0
COc1ccc(CCNCc2ccc(OCc3ccccc3)cc2)cc1,0,0,0,0,0,-5.44
Cc1cccc(C)c1NC(=O)c1cccc2c1-c1ccccc1C2=O,0,0,0,0,0,0
CCN1CCN(CCCN(Cc2ccco2)C(=S)Nc2ccc(Cl)cc2)CC1,0,0,0,0,0,0
CC1(C)CC(=O)N(CC(=O)NC2CCCC2)c2ccccc2S1(=O)=O,0,0,0,0,0,0
CCCCN(C)CCNC(=O)c1cc(-c2cccnc2)nc2ccc(S(=O)(=O)N3CCC(C)CC3)cc12,57,0,0,0,0,0
Cc1cc(C)nc(N/N=C/c2sccc2C)n1,0,0,0,0,0,0
Cc1cccc(NC(=O)CSc2nnc(-c3cc(C)n(-c4ccccc4)c3C)o2)c1C,0,0,-7,0,0,0
CN(C)CCCN(C(=O)c1ccc(S(=O)(=O)N2CCCCCC2)cc1)c1nc2ccc(F)cc2s1,336,0,0,0,0,-5
CCCCC(=O)NNC(=S)NC(=O)c1ccc(C)cc1,240,0,0,0,0,0
CC(C)C[C@H](NC(=O)OC(C)(C)C)c1n[nH]c(=S)n1N,0,0,0,0,0,0
COc1cccc(CC(=O)NC2CCCN(Cc3ccc(Cl)cc3)C2)c1 (configuration not stated),0,0,0,0,14,0
CS(=O)(=O)N(CC(=O)Nc1ccccc1F)C1CCCCC1,0,0,0,0,0,0
NCCc1nnc(SCc2ccccc2)o1,0,0,0,0,16,0
CCOC(=O)c1sc2nc(N3CCOCC3)c3c(c2c1N)CCN(C)C3,0,0,0,-7,0,0
CCN1CCN(c2cc(C(C)C)nc3c(-c4ccccc4)c(C)nn23)CC1,0,0,0,0,0,-8.1
COc1nc(-c2ccccc2Cl)ccc1C#N,0,0,-6,0,0,0
O=C(CCCN1CCC(C(=O)c2ccc(F)cc2)CC1)c1ccc(F)cc1,0,0,0,0,0,0
Cc1cc(=O)oc2cc(N3C(=O)CC(Cc4ccccc4)C3=O)ccc12 (configuration not stated),0,0,0,0,13,0
Cc1ccc(Cn2c(SCCN3CCCCC3)nc3c2c(=O)[nH]c(=O)n3C)cc1,0,0,0,0,0,0
CCOC(=O)c1[nH]c2ccccc2c1NC(=S)Nc1ccccc1,0,0,0,0,0,0
CC(Oc1ccc(Cl)cc1Cl)c1nc(-c2ccccn2)no1 (configuration not stated),0,0,-6,0,0,0
c1ccc2c(N3CCCCC3)nc(N3CCCCC3)nc2c1,0,0,0,0,0,0
COc1ccc(C2Nc3ccccc3C(=O)N2Cc2ccco2)cc1COc1ccccc1F (configuration not stated),0,0,0,0,0,0
CCCN1CCC(N(C)CCc2ccc(OC)c(OC)c2)CC1,0,0,0,0,0,0
COc1ccc(C(=O)NCC(c2ccco2)N2CCc3ccccc32)c(OC)c1 (configuration not stated),0,0,0,0,10,0
CCOC(=O)C1(Cc2cccc(OC)c2)CCN(Cc2cnc(SC)nc2)CC1,0,0,-5,0,0,0
Cc1ccc(OCC(O)Cn2c(N3CCCCC3)nc3c2c(=O)[nH]c(=O)n3C)cc1C (configuration not stated),0,0,0,0,0,0
O=C(Nc1ccc(Cl)cc1)N1CCCN(Cc2ccc(F)cc2)C1,0,0,0,0,0,-4.51
CNCCCOc1ccc2c(c1)CCC2,80,0,0,0,20,0
